Data on eleven compounds can be found in ChEMBL document CHEMBL2034826, “Novel 1,2,4-triazole and imidazole derivatives of L-ascorbic and imino-ascorbic acid: synthesis, anti-HCV and antitumor activity evaluations” (Bioorg Med Chem, 2012).

The structures appear in SMILES notation. ≈ marks a conversion by molar mass, not a printed value.

One may read the IC50 as the concentration that inhibits the measured activity by half. A word on the EC50: it is the concentration needed to bring the measured effect to its halfway point. As usually defined, the CC50 is the concentration giving 50% cytotoxicity. Lower therefore signals greater toxicity to the cells. A word on the EC90: it is the concentration at which the effect reaches the 90% level.

Series [1] concerns HeLa. As to the kind of experiment: Antiproliferative activity against human HeLa cells after 72 hrs by MTT assay. In kind it is functional, cell-based. In short, it runs like this:
(§1)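 Monolayer lines grown in DMEM with 10% FBS, 2 mM L-glutamine, penicillin/streptomycin, 37 °C, 5% CO2. Seeded at 3000–6000 cells/well by doubling time, then compound added as five 10-fold dilutions (1 × 10^-8 to 1 × 10^-4 M), DMSO ≤0.1%, for 72 h. MTT read-out converted to percentage growth versus untreated wells. IC50 from linear regression. Quadruplicate points, three experiments.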

Series [2] deals with WI-38. As to the kind of experiment: Antiproliferative activity against human WI38 cells after 72 hrs by MTT assay. In kind it is cell-based. The note with it: WI-38, 72 h. In short, it runs like this:
as §1
For orientation: Tetrazolium dyes change colour on reduction, which living cells bring about.

Series [3] concerns Hepatitis C virus. The series is described as follows: Antiviral activity against HCV genotype 1b infected in HuH 5.2 cells expressing 1389luc-ubi-neo/NS3-3' assessed as inhibition of viral replication after 72 hrs by luciferase reporter gene assay. The series is classed as functional, organism-based, Hepacivirus hominis. The note with it: Huh-5-2, 72 h. In a few lines:
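Huh 5.2 cells carrying the genotype 1b I389luc-ubi-neo/NS3-3'/5.1 replicon, seeded at 6500 cells/well in medium without Geneticin and left overnight. Four-step 1-to-5 compound dilutions, 72 h at 37 °C. Cells washed and lysed, then luciferase luminescence read and expressed as percent of untreated controls. EC50 and EC90 from the dose-response curve.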

For series [4], the system named is MIA PaCa-2. The series is described as follows: Antiproliferative activity against human MIAPaCa2 cells after 72 hrs by MTT assay. The series is classed as functional, cell-based. The note with it: MIA PaCa-2, 72 h. In a few lines:
as §1

A short description of series [5]: Cytostatic activity against mouse L1210/0 after 48 hrs by cell counting. In kind it is functional. The note with it: L1210/0, 48 h. In short, it runs like this: (§2)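 Suspension leukaemia cells in RPMI-1640 with 10% FBS, 2 mM L-glutamine, 0.075% NaHCO3. Seeded at 5–7.5 × 10^4 cells/well with compound and grown at 37 °C for 48 h (L1210) or 72 h (CEM). Cells counted by Coulter counter. IC50 is the concentration that reduces viable cell number by 50%.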

For series [6], the system named is MCF7. The series is described as follows: Antiproliferative activity against human MCF7 cells after 72 hrs by MTT assay. In kind it is functional, cell-based. The settings on record: MCF7, 72 h. In short, it runs like this:
as §1

Series [7] in a line: Cytotoxicity against human HuH5.2 cells after 72 hrs by MTS assay. The series is classed as cell-based, Huh-5-2. In short, it runs like this:
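Replicon-bearing Huh 5.2 cells treated in parallel with the antiviral plates using a four-step 1-to-5 dilution series for 72 h. Medium replaced with 5% MTS in phenol red-free medium for 1.5 h, absorbance read at 498 nm, and converted to percent of untreated controls. CC50 is the concentration that reduces metabolic activity by 50%, taken from the dose-response curve.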

The test system of series [8] is HepG2. The series is described as follows: Antiproliferative activity against human HepG2 cells after 72 hrs by MTT assay. In kind it is functional, cell-based. The settings on record: HepG2, 72 h. In short, it runs like this:
as §1

Series [9] deals with CCRF-CEM. As to the kind of experiment: Cytostatic activity against human CEM/0 after 72 hrs by cell counting. In kind it is functional. In short, it runs like this: as §2
In series [10] the test system is SW-620. The series is described as follows: Antiproliferative activity against human SW620 cells after 72 hrs by MTT assay. In kind it is functional, cell-based. The settings on record: SW-620, 72 h. In a few lines: as §1
Series [11] relates to L1210. The series is described as follows: Ratio of ribavirin IC50 to compound IC50 for IMPDH in mouse L1210 cells. In kind it is cell-based.
Series [12] relates to CCRF-CEM. As to the kind of experiment: Ratio of ribavirin IC50 to compound IC50 for IMPDH in human CEM cells. The series is classed as cell-based.
The nature of series [13]: Selectivity index, ratio of CC50 for human HuH5.2 cells to EC50 for HCV genotype 1b.
A short description of series [14]: (§3) Inhibition of IMPDH in human CEM cells assessed as […] after 20 to 60 mins. In kind it is cell-based. The note with it: CCRF-CEM. In a few lines: (§4)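 Intact L1210 or CEM cells given [2,8-3H]hypoxanthine, which the cells convert to labelled IMP. IMPDH activity measured as 3H release, sampled at 20, 40 and 60 min with or without compound at varying concentrations. After centrifugation at 1100×g for 10 min, supernatant radioactivity counted. Free 3H before cell incubation was below 10% of added label.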

For series [15], the system named is CCRF-CEM. The series is described as §3. In kind it is cell-based. In short, it runs like this:
as §4

For series [16], the system named is L1210. The series is described as follows: (§5) Inhibition of IMPDH in mouse L1210 cells assessed as […] after 20 to 60 mins. The series is classed as cell-based. In a few lines:
as §4

Series [17] in a line: as §5. In kind it is cell-based. In a few lines: as §4

Turning to `COC(=O)c1ncn(C[C@H](O)[C@H]2OC(=O)C(OCc3ccccc3)=C2OCc2ccccc2)n1`, the IC50 in series [1], in [2], in [4], in series [5], in [6] and in series [8] was more than 100 µM in each case. The IC50 in [9] and in series [10] was more than 100 µM throughout. Further, the EC50 in series [3] stood at 62.1 µg/mL (≈ 133 µM). Also, the cytotoxic concentration (CC50) at 72 h in series [7] was more than 100 µg/mL.
Consider `NC(=O)c1ncn(CCC2(O)NC(=O)C(OCc3ccccc3)=C2OCc2ccccc2)n1` (stereo unspecified), for which the concentration for half-maximal inhibition (IC50) in [1] is more than 100 µM; in [2], more than 100 µM; in series [4], more than 100 µM; in series [5], not below 500 µM; in [6], 61 µM; in series [8], 66 µM. For the same compound, the IC50 in series [9] is 445 µM; in series [10], more than 100 µM. Besides, the EC50 in series [3] was more than 100 µg/mL. Further, the EC90 in series [3] is more than 100 µg/mL. This compound also gave a CC50 at 72 h in [7] of more than 100 µg/mL.
In the case of `COC(=O)c1ncn(CCC2(O)NC(=O)C(OCc3ccccc3)=C2OCc2ccccc2)c1C(=O)OC` (stereo unspecified), the IC50 in series [1] is 81 µM; in series [2] it was 52 µM; in series [4], 47 µM; in [5], 46 µM; in series [6] it was more than 100 µM; in series [8], more than 100 µM. Further, the IC50 was 35 µM in series [9] and more than 100 µM in series [10]. Moreover, the EC50 in series [3] amounted to 36.6 µg/mL (≈ 70.2 µM). The EC90 in [3] worked out at 81.3 µg/mL (≈ 156 µM). The same compound returned a CC50 at 72 h in [7] of more than 100 µg/mL.
Turning to `NC(=O)c1ncn(CCC2(O)NC(=O)C(OCc3ccccc3)=C2OCc2ccccc2)c1C(N)=O` (stereo unspecified), the IC50 in series [1] was more than 100 µM; in series [2], 98 µM; in [4], more than 100 µM; in [5] it was 198 µM; in series [6] it was more than 100 µM; in series [8], more than 100 µM. For the same compound, the IC50 was 154 µM in series [9] and more than 100 µM in series [10]. In addition, the Ratio IC50 in series [11] and in series [12] was 50 throughout. The EC50 in series [3] is more than 100 µg/mL. Besides, in [3], the EC90 was more than 100 µg/mL. The compound further displayed a CC50 at 72 h in [7] of more than 100 µg/mL.
For `COC(=O)c1ncn(CC=C2OC(=O)C(OCc3ccccc3)=C2OCc2ccccc2)n1` (mixture of isomers), the IC50 was 97 µM in [1]; more than 100 µM in [2]; 80 µM in series [4]; 103 µM in [5]; 54 µM in series [6]; 70 µM in [8]. Further, the IC50 in series [9] is 44 µM; in [10] it was more than 100 µM. The Ratio IC50 in series [11] and in series [12] was 50 in each case. For the same compound, in series [3], the EC50 was 78.5 µg/mL. For the same compound, the EC90 in series [3] was more than 100 µg/mL. Further, the CC50 at 72 h in [7] was more than 100 µg/mL.
`COC(=O)c1ncn(CC=C2OC(=O)C(O)=C2O)n1` (mixture of isomers): the IC50 in [1] is more than 100 µM; in series [2], more than 100 µM; in series [4], more than 100 µM; in [5] it was 370 µM; in [6], more than 100 µM; in series [8], more than 100 µM. Also, the figures for the IC50 in [9] and in [10] were more than 500 µM and more than 100 µM, respectively. Further, the EC50 in series [3] worked out at 61.3 µg/mL. Moreover, in series [7], the CC50 at 72 h was more than 100 µg/mL.
On to `COC(=O)c1ncn(CC=C2OC(=O)C(OCc3ccccc3)=C2OCc2ccccc2)c1C(=O)OC` (mixture of isomers), for which the IC50 was 34 µM in series [1]; more than 100 µM in [2]; 33 µM in series [4]; 32 µM in series [5]; 52 µM in series [6]; 55 µM in series [8]. The values for the IC50 in series [9] and in series [10] were 10 µM and 49 µM, respectively. In addition, the Ratio IC50 in [11] and in series [12] was 50 throughout. Also, the EC50 in [3] was 13.3 µg/mL. The EC90 in [3] was 22.7 µg/mL. Also, in [13], the “Ratio CC50/EC50” value is 5.3. Besides, in series [7], it took 70.5 µg/mL to reach half-maximal cytotoxicity (CC50 at 72 h).
In the case of `N#Cc1ncn(C/C=C2\OC(=O)C(OCc3ccccc3)=C2OCc2ccccc2)c1C#N` (mixture of isomers), the IC50 in series [1] came to 59 µM; in series [2] it was 73 µM; in series [4], 36 µM; in series [5], 21 µM; in series [6] it was 63 µM; in series [8], 92 µM. Moreover, the IC50 was 7.3 µM in [9] and 73 µM in [10]. Also, the EC50 in [3] is more than 100 µg/mL. Also, in [3], the EC90 is more than 100 µg/mL. In series [7], this compound came in with a CC50 at 72 h of more than 100 µg/mL.
For the compound `COc1cccc2c1C(=O)c1c(O)c3c(c(O)c1C2=O)C[C@@](O)(C(=O)CO)C[C@@H]3O[C@H]1C[C@H](N)[C@H](O)[C@H](C)O1` [DOXORUBICIN], the IC50 in series [2] worked out at 0.04 µM; in series [4], 0.03 µM; in series [5] it was 1.3 µM; in series [8], 0.05 µM; in [9], 0.39 µM; in series [10], 0.04 µM.
For `O=c1[nH]cc(F)c(=O)[nH]1` [FLUOROURACIL], the IC50 in [1] was found to be 14.9 µM; in series [2] it was 24.7 µM; in [4], 11.7 µM; in series [6], 66.9 µM; in series [8], 56.2 µM; in series [10], 6.68 µM.
Turning to `NC(=O)c1ncn([C@@H]2O[C@H](CO)[C@@H](O)[C@H]2O)n1` [RIBAVIRIN], the IC50 in [14] is 1 µM; in [17], 1 µM; in series [5], 22 µM; in series [9] it was 63 µM. Also, the inhibition result in [15] and in [16] was “Dose-dependent effect” in each case.
